# Source: PubChem BioAssay
# NPY-Y2 antag – antagonists of human neuropeptide Y receptor Y2 | NPY-Y2 expressing cells, antagonist mode | inhibition, % at 2.7 µM | actives 0.99% (n = 140,000) | AID 793;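 further: 0% = vehicle with agonist challenge and 100% = reference antagonist with challenge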
# Target sequence (P49146 whole entry, looked up): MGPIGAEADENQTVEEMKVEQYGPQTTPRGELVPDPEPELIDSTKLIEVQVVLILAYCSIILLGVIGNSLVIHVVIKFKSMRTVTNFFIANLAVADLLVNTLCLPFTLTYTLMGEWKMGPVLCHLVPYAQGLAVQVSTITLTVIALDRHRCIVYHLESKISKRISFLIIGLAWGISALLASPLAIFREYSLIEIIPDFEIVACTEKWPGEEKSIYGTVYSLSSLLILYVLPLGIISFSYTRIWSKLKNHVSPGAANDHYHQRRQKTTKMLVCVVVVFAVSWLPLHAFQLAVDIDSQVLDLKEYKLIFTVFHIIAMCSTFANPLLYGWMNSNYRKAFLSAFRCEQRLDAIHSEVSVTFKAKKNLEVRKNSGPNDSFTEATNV
# S1P4 ag – agonists of human S1P4 receptor; O95977; S1P4-expressing cell line, agonist reporter assay; activation, % at 4.98 µM; actives 0.35% (n = 220,000); in the data active means activation above about 11%;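 further: 0% = DMSO vehicle and 100% = reference agonist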
# S1P4 antagonist – human S1P4 receptor antagonism; actives 0.26% (n = 220,000); inhibition, % at 4.98 µM; S1P4-expressing cells, antagonist mode, reporter read-out; O95977; AID 1510; in the data active means inhibition above about 29%;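 further: 0% = wells stimulated with agonist and 100% = vehicle wells without agonist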
# NPY2 pot ag – potentiators or agonists of human neuropeptide Y receptor Y2; actives 0.45% (n = 220,000); cells expressing NPY-Y2, potentiator/agonist read-out; activation, % at 3.6 µM; AID 1359; P49146; in the data active means activation above about 27%;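 further: cells stimulated with NPY near EC25 plus isoproterenol at EC100; 0% = vehicle plus submaximal agonist and 100% = vehicle plus saturating agonist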
# NPY1 pot ag – potentiators or agonists of human neuropeptide Y receptor Y1; actives 0.37% (n = 220,000); NPY-Y1 expressing cells, potentiator/agonist activation; P25929; activation, % at 3.6 µM; AID 1304; in the data active means activation above about 33%, passing the limit was not always enough;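 further: cells stimulated with NPY at EC10 then isoproterenol at EC100; 0% = low agonist plus stimulus and 100% = saturating agonist plus stimulus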
# NPY Y1 blocker – blocks the human neuropeptide Y Y1 receptor; P25929; actives 1% (n = 200,000); inhibition, % at 3.6 µM; AID 1040; HEK293-CNG Y1 cells, membrane potential fluorescence; NPY at EC95, then isoproterenol;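 active means inhibition above the campaign mean inhibition of all tested compounds plus 3 SD, cut at about 20% in these data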;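 further: 0% = DMSO wells given NPY plus isoproterenol and 100% = isoproterenol alone without NPY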
#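 Material: HEK293 Y1/CNG channel cell line; also added: NPY (25 nM), isoproterenol (1 µM), Ro 20-1724 (25 µM); doses: one concentration, 3.6 µM, in 0.4% DMSO; schedule: compound incubation 1 h at room temperature, readout 45 min post-stimulation; technique: membrane potential fluorescence; measure: fluorescence ratio normalized to % inhibition between controls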
# NPY1 antag conf – human NPY-Y1 antagonism, confirmation; inhibition, % at 3.6 µM; shares compounds with NPY Y1 blocker; actives 21% (n = 1,200); AID 1254; HEK293-CNG NPY-Y1, membrane potential fluorescence, cAMP; NPY challenge against isoproterenol-raised cAMP; in the data active means inhibition above about 20%;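 further: 0% = vehicle with agonist plus stimulus and 100% = stimulus alone without agonist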
# NPY2 antag ctr – counter-screen for NPY-Y1 antagonists: human NPY-Y2 antagonism. actives 28% (n = 1,200). shares compounds with NPY Y1 blocker. inhibition, % at 3.6 µM. HEK293 NPY-Y2 CNG membrane potential fluorescence; cells given NPY, then isoproterenol;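 further: 0% = DMSO with agonist challenge and 100% = reference antagonist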
# Numbers without * were called inactive; . = no result given. Compounds with a hit are over-represented: about 2.4% of the library has one in this group of screens. Unless noted, no stated cut-off is given here; in the data, active means inhibition above about 17%; inactive means the rest.
SMILES,NPY-Y2 antag,S1P4 ag,S1P4 antagonist,NPY2 pot ag,NPY1 pot ag,NPY Y1 blocker,NPY1 antag conf,NPY2 antag ctr
Cc1nc(SCc2cccc(Oc3ccccc3)c2)n[nH]1,3,0,8,11,23,23*,6,34*
COC(/C=C/Nc1ccc(OC)cc1)=C(C#N)C#N,0,1,-8,-5,-8,40*,1,0
O=C1C2C3C=CC(C3)C2C(=O)N1CCCCCCN1C(=O)C2C3C=CC(C3)C2C1=O (configuration not stated),.,-1,-9,5,-4,-2,.,.
Cn1c2ccccc2c2cnn(CC(=O)O)c(=O)c21,12,1,4,-40,-48,26*,7,7
OCCCNCc1cccc2ccccc12,4,0,7,-10,-18,5,.,.
CCOc1ccc(S(=O)(=O)Nc2cc(OC)ccc2OC)cc1,8,2,-18,-16,-25,27*,4,16
CNNC(=S)Nc1cccc(C(F)(F)F)c1,.,0,7,12,-10,.,.,.
CN(C)CCNC(=O)c1sc2cccc(F)c2c1Cl,.,1,-8,-6,-22,33*,3,8
CCSc1nc(C2CC2)cc(-c2cccs2)c1C#N,3,2,1,-17,-18,22*,7,8
COC(=O)c1ccc(COC(=O)CNC(=O)c2ccc(-c3ccccc3)cc2)cc1,4,0,-20,-7,-7,21*,-2,2
COc1ccc(CC2(CO)CCN(C(C)Cc3ccc(Cl)cc3)CC2)cc1 (configuration not stated),.,-3,9,-89,-35,26*,16,21*
Cc1cc(S(=O)(=O)N2CCCOC2CNC(=O)C(=O)NCc2ccco2)ccc1F (configuration not stated),.,-1,-13,3,-17,1,.,.
O=C(NC1CC1)c1cc(-c2ccccn2)nc2ccccc12,3,-1,-5,-10,-7,-1,.,.
O=C(c1ccc(Br)o1)N(Cc1ccccc1)Cc1ccccc1,14,2,6,-16,-14,20*,7,5
CCOC(=O)CSc1nc(NCc2ccco2)c2ccccc2n1,3,0,-18,-12,-5,7,.,.
O=C(CN1CCN(c2ncccn2)CC1)NCc1ccccc1,0,3,-14,-8,-24,3,.,.
Cc1ccc(C(=O)c2cc([N+](=O)[O-])ccc2N2CCCCC2)cc1,16,1,-14,-2,-62,22*,12,26*
CCOC(=O)c1c(CSc2ccccc2)n(C)c2ccc(O)c(CN3CCOCC3)c12,.,2,-16,-36,-57,38*,30*,9
COc1ccc(/C(N)=N/OC(=O)C2CCC(=O)N2S(=O)(=O)c2ccc(C)cc2)cc1OC (configuration not stated),8,0,5,-6,-16,0,.,.
O=C(C1c2ccccc2C(=O)N2CCc3ccccc3C12)N1CCN(Cc2ccccc2)CC1 (configuration not stated),10,1,-9,-1,6,22*,6,3
COc1ccc(-n2sc3c(c2=S)-c2cc(OC)ccc2NC3(C)C)cc1,-3,0,5,30,21,-1,.,.
Cc1ccc(-c2cc(C(F)(F)F)n3ncc(C(=O)O)c3n2)cc1,2,0,-9,-10,-2,21*,2,3
Cc1cc(C#N)c(C)c(SCc2[nH]nc3c2C(c2ccccc2)C(C#N)=C(N)O3)n1 (configuration not stated),8,4,-39,-16,-27,21*,59*,39*
CC12COC3(C(=O)Nc4ccc5ccccc5c4)CC1CCC32C (configuration not stated),.,-1,0,-20,-19,23*,13,24*
c1ccc2c(N3CCOCC3)nc(N3CCOCC3)nc2c1,0,-2,-2,0,-32,3,.,.
SMILES,NPY-Y2 antag,S1P4 ag,S1P4 antagonist,NPY2 pot ag,NPY1 pot ag,NPY Y1 blocker,NPY1 antag conf,NPY2 antag ctr
O=C(c1ccc(F)cc1)C1CCN(CCn2c(=S)[nH]c3ccccc3c2=O)CC1,.,-1,5,-51,-37,11,.,.
O=C(COC(=O)c1cn(-c2ccccc2)nc1-c1cccnc1)NC1CC1,.,0,-4,-2,12,-3,.,.
O=C(O)c1ccc2c(c1)N(Cc1ccccc1)C(=O)c1ccccc1S2,.,1,7,5,-9,.,.,.
COc1ccc2c(n1)Sc1nc3ccccc3nc1N2,.,0,13,11,19,.,.,.
O=C(Nc1nc(-c2ccc3ccccc3c2)cs1)C1CCN(S(=O)(=O)c2cccs2)CC1,-1,0,-4,21,22,-2,.,.
O=C(NCc1ccccc1)c1ccc(Br)o1,0,2,-7,2,-20,0,.,.
COC(=O)c1c(NC(=O)CN2CCCC(C)C2)c2c(C)cccc2n1C (configuration not stated),13,-1,-4,-17,-16,32*,6,4
O=C(CN1CCN(C2CCCCC2)CC1)Nc1ccccc1-c1ccccc1,17,-1,6,-15,-36,21*,6,12
CN(C)S(=O)(=O)c1cccc(NC(=S)N(CCC#N)Cc2cccnc2)c1,.,1,1,-14,2,5,.,.
Cc1ccc(CN2CC(C(=O)Nc3cc(S(C)(=O)=O)ccc3Cl)CC2=O)cc1 (configuration not stated),0,0,-14,-3,0,8,.,.
CO/N=C\c1cc(C(=O)c2ccc(Cl)cc2Cl)cn1C,.,1,-12,-19,-24,1,.,.
Cc1ccc(C(=O)n2c(-c3ccccc3)cnc2SCC(=O)Nc2ccc(C)cc2C)cc1,6,3,-25,-14,-9,7,.,.
O=C(c1cnn2c(C(F)(F)F)cc(-c3ccco3)nc12)N1CCc2ccccc2C1,11,-1,-3,-18,-49,21*,10,7
CC(Sc1ccc2c(c1)OCCO2)C(=O)Nc1ccc(N2CCOCC2)cc1 (configuration not stated),.,-1,-5,-4,6,-2,.,.
Cc1cccc(NC(=O)c2cc(-c3ccccn3)nc3ccccc23)c1C,.,1,1,-59,-122,39*,25*,23*
